From PubChem
Compounds with a hit are over-represented: about 2.4% of the library has one in this group of screens.
SIAE primary – blocks human sialic acid acetylesterase | SIAE FP-Rh probe binding, fluorescence polarization | 370,000 compounds, 0.69% hits | inhibition, % at 9.66 µM | Q9HAT2;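 active = inhibition above a cutoff: mean of compounds within the control limits plus 3 SD of those, cut at about 17% in these data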
Target sequence (Q9HAT2 whole entry, looked up): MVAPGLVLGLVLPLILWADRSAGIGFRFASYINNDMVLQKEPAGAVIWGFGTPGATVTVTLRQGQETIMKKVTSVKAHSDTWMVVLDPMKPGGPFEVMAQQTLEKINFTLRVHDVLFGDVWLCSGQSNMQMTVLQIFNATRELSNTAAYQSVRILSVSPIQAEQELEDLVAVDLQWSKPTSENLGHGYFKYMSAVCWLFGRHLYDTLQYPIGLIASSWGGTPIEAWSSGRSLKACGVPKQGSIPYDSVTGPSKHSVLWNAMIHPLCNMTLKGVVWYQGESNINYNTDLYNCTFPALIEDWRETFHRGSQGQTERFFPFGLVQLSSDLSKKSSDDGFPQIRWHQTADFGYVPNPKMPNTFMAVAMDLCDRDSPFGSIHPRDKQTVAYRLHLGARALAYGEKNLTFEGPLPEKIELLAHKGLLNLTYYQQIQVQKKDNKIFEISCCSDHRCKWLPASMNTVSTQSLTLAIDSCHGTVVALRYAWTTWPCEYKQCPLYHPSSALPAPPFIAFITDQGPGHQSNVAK
GASC-1 inh – inhibitors of human GASC-1 (JMJD2C) demethylase | Q9H3R0 | GST-JMJD2C(1-420) H3K9me3 demethylation, DELFIA europium | inhibition, % at 2.35 µM | 330,000 compounds, 0.069% hits;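 active = more than half of a compound's replicate wells show inhibition beyond 50%, single wells judged on their own value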;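 also: signal counts dimethyl H3K9 product captured on neutravidin plate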
HTRA1 inh – inhibitors of human serine peptidase HTRA1; Q92743; 340,000 compounds, 0.5% hits; inhibition, % at 5.96 µM; AID 504803; recombinant HTRA1, FP-rhodamine activity-based probe, fluorescence polarization; in the data active = inhibition above about 36%
PRMT1 FP inh – blocks human protein arginine methyltransferase 1; 370,000 compounds, 1.3% hits; Q99873; recombinant PRMT1, activity-based probe fluorescence polarization; inhibition, % at 2.79 µM;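 active = inhibition above about 21% made by adding two undisclosed values, limit read from the data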
ABHD4 inh – inhibits mouse alpha/beta hydrolase domain 4 | Q8VD66 | purified mABHD4, FP-Rh probe fluorescence polarization | inhibition, % at 8.92 µM | 370,000 compounds, 0.54% hits;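 active = inhibition exceeding the mean over every tested compound plus 3 SD, cut at about 30% in these data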
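assay system = mABHD4 protein | compound dosing = single nominal dose of 8.92 µM, 0.89% DMSO final | read-out basis = percent inhibition of probe binding, normalized to plate controls | schedule = Enzyme–compound pre-incubation 45 min, then probe 60 min, both 25 °C | detection = fluorescence polarization, excitation 525 nm, emission 598 nm, BODIPY TMR filters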
A number is an active result; i = inactive; nt = not tested or not shown; ! = not active in a repeat.

SMILES	SIAE primary	GASC-1 inh	HTRA1 inh	PRMT1 FP inh	ABHD4 inh
COC(=O)c1ccccc1NC(=O)c1ccccc1OC	i	i	i	i	i
N=c1scc(-c2ccccc2)n1/N=C/c1ccco1	i	i	i	34	i
O=C(O)CCc1ccc(-c2cccs2)o1	nt	i	i	nt	nt
COC(=O)C1CN(Cc2ccc(OC)cc2)CCS(=O)(=O)N1Cc1cn(Cc2ccc(OC)cc2)nn1 (stereo not drawn)	i	nt	nt	i	i
Cc1ncc(CO)c(/C=N/NC(=O)c2ccc(Br)cc2)c1O	nt	i	nt	nt	nt
Cc1ccccc1NC(=O)CC1SCCNC1=O (stereo not drawn)	i	i	i	22.0	i
O=C1CSC(=S)N1/N=C/C=C/c1ccccc1	i	i	i	21	i
O=C(C1CCN(c2ncnc3c2sc2cccc(F)c23)CC1)N1CCN(C(=O)C2CCCO2)CC1 (stereo not drawn)	i	nt	nt	i	i
Cc1nnc(N/N=C\c2ccc(-c3ccccc3[N+](=O)[O-])o2)n1N	i	54.7	i	i	i
Cn1c(=S)c2[nH]c(SCCN)nc2n(C)c1=O	i	nt	i	i	39
O=C(NNC(=O)C1CCN(S(=O)(=O)c2ccccc2)CC1)c1ccccc1O	i	94	i	i	i
COC(=O)c1cccc(OCC(C)CN2CCC(C(O)(c3ccccc3)c3ccccc3)CC2)c1 (stereo not drawn)	i	nt	nt	i	i
Cc1nc2cc3nc(C)sc3cc2s1	i	i	i	22	i
CSc1ccccc1C(=O)Nc1ccc(C)c(C)c1	i	101.8	i	i	i
Cc1nnc(N/N=C/c2ccc(-c3ccccc3F)o2)n1N	i	i	i	i	i
CCOC(=O)c1c(NC(C)=O)sc2c1CCN(Cc1ccccc1)C2	i	i	i	i	i
CCn1c(COc2ccc(Cl)cc2)nnc1SCC(=O)Nc1ccc(Oc2ccccc2)cc1	i	nt	nt	i	i
Cc1cc(O)c2c(c1)C(=O)c1cccc(O)c1C2=O	i	nt	nt	i	i
C[C@@H]1CCCN1c1ccc2c(c1)OCCCN(C1CC1)S2(=O)=O	i	nt	nt	i	i
C[C@H](NC(=O)OCc1ccccc1)P(=O)(O)O	i	nt	nt	i	i
Cn1c(=O)c2cc(S(=O)(=O)N3CCN(Cc4ccccc4)CC3)ccc2n(C)c1=O	i	nt	nt	i	i
CC1CN(Cc2c(O)ccc3c2oc(=O)c2ccccc23)CC(C)O1 (stereo not drawn)	i	54	i	i	i
COC(=O)[C@]12C[C@H](CC(=O)NCCC(C)C)C(=O)N(Cc3ccc(Cl)cc3Cl)C1=C[C@H](C(C)C)O[C@@H]2C1CC1	i	nt	nt	i	i
CCOC(=O)[C@@]12CCC3=C1N(CCC3)C(=O)[C@H](CC(=O)NCC13CC4CC(CC(C4)C1)C3)C2	i	nt	nt	i	i
c1coc(CSSCc2ccco2)c1	i	i	i	49	i
SMILES	SIAE primary	GASC-1 inh	HTRA1 inh	PRMT1 FP inh	ABHD4 inh
COc1ccc(CSc2nc3ccccc3[nH]2)cc1	i	i	i	i	i
CCn1c(SCC(=O)Nc2sc3c(c2C(N)=O)CCC(C)C3)nnc1-c1ccco1 (stereo not drawn)	i	i	i	22.5	i
O=C(Cn1c(=O)c2cccn2c2cccnc21)NCCCN1CCN(c2ccccc2)CC1	i	nt	nt	i	i
Cc1cc(-c2csc(NCc3ccccc3)n2)c(C)n1C	nt	nt	37	nt	nt
Cn1c(SCC(=O)N/N=C/C=C/c2ccco2)nc2ccccc21	i	i	i	24.3	i
O=C(NC1CCCC1)c1ccc2nc(-c3ccco3)c(-c3ccco3)nc2c1	nt	i	58	nt	nt
CCCCNC(=O)c1nc(C2CCN(S(=O)(=O)c3c(F)cccc3F)CC2)oc1-c1ccccc1	i	nt	nt	i	i
Cc1cccc(C(=O)Nc2ccc(C(=O)N/N=C/c3ccc(C)o3)cc2)c1	i	i	i	i	i
CCN1CC=C2C(C#N)=C(N)C(C#N)(C#N)C(c3cc(Cl)ccc3Cl)C2C1 (stereo not drawn)	i	i	i	25	i
Cc1cccc(NC(=S)NCCc2ccccc2)c1C	i	i	i	i	i
Cc1ccc(NNC(=O)c2ccno2)cc1C	i	i	i	23	i
COc1ccc([N+](=O)[O-])c(S(=O)(=O)c2ccccc2)n1	i	i	nt	25	i
Cc1ccc(C(C[N+](=O)[O-])Sc2ccc(N)cc2)cc1 (stereo not drawn)	i	i	i	67	i
C=CCN1C(=O)[C@@H](CC(=O)NCCc2ccccc2OC)[C@]2(C(=O)OC)CCCCC=C12	i	nt	nt	i	i
NC(CSC(c1ccccc1)(c1ccccc1)c1ccc2c(c1)OCO2)C(=O)O (stereo not drawn)	i	nt	i	i	i
COC(=O)C1CN(Cc2cn(CCOC(C)=O)nn2)CCS(=O)(=O)N1Cc1ccc(C)cc1 (stereo not drawn)	i	nt	nt	i	i
CC(C)C(OC(=O)C1=Cc2ccccc2OC1)C(=O)NCC1CCCO1 (stereo not drawn)	i	nt	i	i	i
CN1CCN(NC(=O)CN2C(=O)/C(=C/c3c(Cl)cccc3Cl)SC2=S)CC1	i	i	i	22	i
Cc1ccc(C(=O)NCC(=O)OCc2nc3sc(C)c(C)c3c(=O)[nH]2)cc1	i	nt	nt	i	i
CCCC(=O)NC(c1ccc(OC)cc1)c1ccc2cccnc2c1O (stereo not drawn)	i	i	i	i	i
CCOC(=O)Oc1ccc2c(=O)c(Oc3cc(C)cc(C)c3)coc2c1	i	i	48.5	i	i
CC(C)N1CCc2c(sc(N)c2C#N)C1	i	i	i	i	i
COCCCN(C(=O)CSc1nc2ccccc2c(=O)n1C)c1c(N)n(Cc2ccccc2)c(=O)[nH]c1=O	i	nt	i	23	i
O=c1ccc2cc3c([nH]c4ccc(Br)cc43)oc-2c1O	64	i	62	91	60
CCOC(=O)c1c(-n2cnnn2)sc2c1CCCC2	i	i	i	i	i
SMILES	SIAE primary	GASC-1 inh	HTRA1 inh	PRMT1 FP inh	ABHD4 inh
COc1cccc(C2C(C(N)=O)=C(C)Nc3nc(CCCO)nn32)c1OC (stereo not drawn)	i	i	i	i	i
COP(=O)(OC)C(Cc1ccccc1)NC(=O)CNC(=O)OCc1ccccc1 (stereo not drawn)	i	nt	nt	i	i
Oc1cc(NCCN2CCOCC2)cc2cccnc12	i	nt	i	21	i
CCOC(=O)[C@]12CCCC=C1N(Cc1ccc(Cl)cc1Cl)C(=O)[C@H](CC(=O)NCc1ccc(OC)c(OC)c1)C2	i	nt	nt	i	i
C=CCOc1ccccc1C(=O)/C=C1/C(=O)Nc2ccccc21	i	i	i	23	i
Nc1nonc1-n1nnc(C(=O)N/N=C/c2cccnc2)c1CSC1=NCCS1	i	i	i	47	i
